According to ChEMBL document CHEMBL3352557, “Design, synthesis and antimycobacterial activity of various 3-(4-(substitutedsulfonyl)piperazin-1-yl)benzo[d]isoxazole derivatives” (Eur J Med Chem, 2014):
≈ marks a conversion by molar mass, not a printed value.

Assays:
[1] = tested on: Mycobacterium tuberculosis; assay: Antimycobacterial activity against Mycobacterium tuberculosis H37Rv ATCC 27294 after 7 days by MABA method; type: functional; settings: H37Rv ATCC 27294, 168 h
Procedure, shortened: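 Two-fold serial dilutions in Middlebrook 7H9GC medium, final 50 to 0.78 µg/mL (DMSO stocks), inoculum 2 × 10^5 CFU/mL. Incubated at 37 °C for 7 days, then 10% Tween 80 and Alamar Blue added and incubated 24 h at 37 °C. Blue read as no growth, pink as growth. MIC is the lowest concentration preventing the blue-to-pink change. Isoniazid and rifampin served as positive controls.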

[2] = Cytotoxicity against mouse RAW264.7 cells assessed as inhibition of cell growth at 50 ug/mL after 72 hrs by MTT assay; type: cell-based; settings: read-out: GI
Procedure, shortened: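 RAW 264.7 mouse macrophage line treated at 50 µg/mL for 72 h. Viability was scored by cellular reduction of MTT to a formazan product in a non-radioactive cell proliferation assay.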

RAW264.7 = assay: Cytotoxicity against mouse RAW264.7 cells assessed as inhibition of cell growth after 72 hrs by MTT assay; type: cell-based; settings: RAW264.7, 72 h
Procedure, shortened: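 Mouse macrophage RAW 264.7 cells exposed to compound for 72 h. Viability was read as cellular conversion of MTT to formazan using a non-radioactive cell proliferation kit, and IC50 was taken from this.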

[3] = Selectivity index, ratio of IC50 for mouse RAW264.7 cells to MIC for Mycobacterium tuberculosis H37Rv ATCC 27294; type: toxicity; settings: read-out: Selectivity Index
[4] = tested on: Mycobacterium tuberculosis; assay: Antimycobacterial activity against Mycobacterium tuberculosis H37Rv ATCC 27294 assessed as inhibition of cell growth at 6.25 ug/mL after 7 days by MABA method; type: functional; settings: H37Rv ATCC 27294, 168 h, read-out: GI
[5] = tested on: Mycobacterium tuberculosis; assay: Antimycobacterial activity against Mycobacterium tuberculosis H37Rv ATCC 27294 assessed as inhibition of cell growth at 3.125 ug/mL after 7 days by MABA method; type: functional; settings: H37Rv ATCC 27294, 168 h, read-out: GI

Compound | MIC [1] [µg/mL] | further results
CS(=O)(=O)N1CCN(c2noc3cccc(Cl)c23)CC1 | > 50 | –
O=S(=O)(c1ccc(Br)cc1)N1CCN(c2noc3cccc(Cl)c23)CC1 | 50 (≈ 109 µM) | –
O=S(=O)(c1ccc(OC(F)(F)F)cc1)N1CCN(c2noc3ccccc23)CC1 | > 50 | –
Cc1ccc(S(=O)(=O)N2CCN(c3noc4ccccc34)CC2)cc1 | 50 (≈ 140 µM) | –
Clc1cccc2c(N3CCNCC3)noc12 | 25 (≈ 105 µM) | –
CS(=O)(=O)N1CCN(c2noc3c(Cl)cccc23)CC1 | 25 (≈ 79.2 µM) | –
Cc1ccc(S(=O)(=O)N2CCN(c3noc4cc(Cl)ccc34)CC2)cc1 | > 50 | –
CO[C@H]1/C=C/O[C@@]2(C)Oc3c(C)c(O)c4c(O)c(c(/C=N/N5CCN(C)CC5)c(O)c4c3C2=O)NC(=O)/C(C)=C\C=C\[C@H](C)[C@H](O)[C@@H](C)[C@@H](O)[C@@H](C)[C@H](OC(C)=O)[C@@H]1C [RIFAMPIN] | 1 (≈ 1.22 µM) | –
O=S(=O)(c1ccc(OC(F)(F)F)cc1)N1CCN(c2noc3cc(Cl)ccc23)CC1 | 12.5 (≈ 27.1 µM) | inhibition at 72 h, 50 ug/mL [2]: 18.1%; IC50 (RAW264.7): 138 µg/mL (≈ 299 µM); selectivity ratio [3]: 11
O=S(=O)(c1ccccc1)N1CCN(c2noc3cc(Cl)ccc23)CC1 | 25 (≈ 66.2 µM) | –
O=S(=O)(c1ccc(OC(F)(F)F)cc1)N1CCN(c2noc3c(Cl)cccc23)CC1 | > 50 | –
O=[N+]([O-])c1ccc(S(=O)(=O)N2CCN(c3noc4cccc(Cl)c34)CC2)cc1 | 50 (≈ 118 µM) | –
Clc1ccc2c(N3CCNCC3)noc2c1 | 12.5 (≈ 52.6 µM) | inhibition at 72 h, 50 ug/mL [2]: 24.1%; IC50 (RAW264.7): 104 µg/mL (≈ 436 µM); selectivity ratio [3]: 8.29
O=S(=O)(c1ccc(Br)cc1)N1CCN(c2noc3ccccc23)CC1 | 50 (≈ 118 µM) | –
O=S(=O)(c1ccc(OC(F)(F)F)cc1)N1CCN(c2noc3cccc(Cl)c23)CC1 | 12.5 (≈ 27.1 µM) | inhibition at 72 h, 50 ug/mL [2]: 42.2%; IC50 (RAW264.7): 59.3 µg/mL (≈ 128 µM); selectivity ratio [3]: 4.74
O=S(=O)(c1ccc(Br)cc1)N1CCN(c2noc3cc(Cl)ccc23)CC1 | > 50 | –
c1ccc2c(N3CCNCC3)noc2c1 | 6.25 (≈ 30.8 µM) | inhibition at 72 h, 50 ug/mL [2]: 36.8%; IC50 (RAW264.7): 67.9 µg/mL (≈ 334 µM); selectivity ratio [3]: 10.8
Clc1cccc2onc(N3CCNCC3)c12 | 25 (≈ 105 µM) | –
Cc1ccc(S(=O)(=O)N2CCN(c3noc4c(Cl)cccc34)CC2)cc1 | > 50 | –
O=S(=O)(c1ccccc1)N1CCN(c2noc3cccc(Cl)c23)CC1 | 25 (≈ 66.2 µM) | –
Cc1ccc(S(=O)(=O)N2CCN(c3noc4cccc(Cl)c34)CC2)cc1 | 6.25 (≈ 15.9 µM) | inhibition at 72 h, 50 ug/mL [2]: 21.6%; IC50 (RAW264.7): 116 µg/mL (≈ 295 µM); selectivity ratio [3]: 18.5; inhibition of growth at 6.25 µg/mL [4]: 99%
O=[N+]([O-])c1ccc(S(=O)(=O)N2CCN(c3noc4ccccc34)CC2)cc1 | > 50 | –
CS(=O)(=O)N1CCN(c2noc3ccccc23)CC1 | 12.5 (≈ 44.4 µM) | inhibition at 72 h, 50 ug/mL [2]: 28.4%; IC50 (RAW264.7): 88 µg/mL (≈ 313 µM); selectivity ratio [3]: 7.03
O=S(=O)(c1ccc(Br)cc1)N1CCN(c2noc3c(Cl)cccc23)CC1 | 25 (≈ 54.7 µM) | –
O=[N+]([O-])c1ccc(S(=O)(=O)N2CCN(c3noc4c(Cl)cccc34)CC2)cc1 | 50 (≈ 118 µM) | –
O=S(=O)(c1ccccc1)N1CCN(c2noc3ccccc23)CC1 | 3.12 (≈ 9.09 µM) | inhibition at 72 h, 50 ug/mL [2]: 5.82%; IC50 (RAW264.7): 430 µg/mL (≈ 1250 µM); selectivity ratio [3]: 137; inhibition of growth at 3.125 µg/mL [5]: 99%
O=S(=O)(c1ccccc1)N1CCN(c2noc3c(Cl)cccc23)CC1 | 25 (≈ 66.2 µM) | –
O=[N+]([O-])c1ccc(S(=O)(=O)N2CCN(c3noc4cc(Cl)ccc34)CC2)cc1 | 25 (≈ 59.1 µM) | –
CS(=O)(=O)N1CCN(c2noc3cc(Cl)ccc23)CC1 | > 50 | –
NNC(=O)c1ccncc1 [ISONIAZID] | 0.36 (≈ 2.63 µM) | –
